# Assay results as given in ChEMBL document CHEMBL1152161, “A facile synthesis, antibacterial, and antitubercular studies of some piperidin-4-one and tetrahydropyridine derivatives” (2008).
# The source made the active and inactive calls. The rule behind the calls is not given here.
# Columns and labels:
# Staphylococcus aureus [1] = test: Antibacterial activity against Staphylococcus aureus by broth micro dilution method; type: functional
# Outline: (§1)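 MIC90 was found by broth microdilution following NCCLS methods. Compounds were tested up to a top concentration of […]. Linezolid and trovafloxacin served as positive controls and DMSO as the negative control.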
# [2] = test system: Staphylococcus epidermidis; test: Antibacterial activity against Staphylococcus epidermidis by broth micro dilution method; type: functional
# Outline: (§2)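 MIC90 was determined by broth microdilution following NCCLS methods. Linezolid and trovafloxacin were run as positive controls, with DMSO as the negative control. Compounds were tested up to a top concentration of 128.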
# Enterococcus faecalis [3] = test: Antibacterial activity against Enterococcus faecalis by broth micro dilution method; type: functional; outline: as §1
# Enterococcus faecalis [4] = test: Antibacterial activity against vancomycin and linezolid-resistant Enterococcus faecalis by broth micro dilution method; type: functional; outline: as §2
# Enterococcus faecium [5] = test: Antibacterial activity against vancomycin-resistant Enterococcus faecium by broth micro dilution method; type: functional; settings: for MIC90: Enterococcus faecium; outline: as §2
# Staphylococcus aureus [6] = test: Antibacterial activity against methicillin-resistant Staphylococcus aureus at 128 ug/mL by broth micro dilution method; type: functional, organism-based; outline: as §2
# [7] = test system: Staphylococcus epidermidis; test: Antibacterial activity against methicillin-resistant Staphylococcus epidermidis at 128 ug/mL by broth micro dilution method; type: functional, organism-based; outline: as §2
# Enterococcus faecalis [8] = test: Antibacterial activity against vancomycin-resistant Enterococcus faecalis at 128 ug/mL by broth micro dilution method; type: functional, organism-based; outline: as §2
# Enterococcus faecium [9] = test: Antibacterial activity against Enterococcus faecium at 128 ug/mL by broth micro dilution method; type: functional, organism-based
# Escherichia coli [10] = test: Antibacterial activity against Escherichia coli LCB0010 at 128 ug/mL by broth micro dilution method; type: functional, organism-based
# Moraxella catarrhalis [11] = test: Antibacterial activity against Moraxella catarrhalis by broth micro dilution method; type: functional; outline: as §1
# Escherichia coli [12] = test: Antibacterial activity against Escherichia coli LCB0011 at 128 ug/mL by broth micro dilution method; type: functional, organism-based
# Escherichia coli [13] = test: Antibacterial activity against Escherichia coli LCB0012 at 128 ug/mL by broth micro dilution method; type: functional, organism-based
# Pseudomonas aeruginosa = test: Antibacterial activity against Pseudomonas aeruginosa at 128 ug/mL by broth micro dilution method; type: functional, organism-based
# Klebsiella pneumoniae = test: Antibacterial activity against Klebsiella pneumoniae at 128 ug/mL by broth micro dilution method; type: functional, organism-based
# Haemophilus influenzae = test: Antibacterial activity against Haemophilus influenzae at 128 ug/mL by broth micro dilution method; type: functional, organism-based
# [14] = test system: Mycobacterium tuberculosis; test: Antitubercular activity against Mycobacterium tuberculosis H37Rv ATCC 27294 by radiometric respiratory technique; type: functional
# [15] = test system: Mycobacterium tuberculosis; test: Antitubercular potency, ratio of Isoniazid MIC to drug MIC against Mycobacterium tuberculosis H37Rv ATCC 27294; type: functional
# [16] = test system: Mycobacterium tuberculosis; test: Antitubercular potency, ratio of Rifampicin MIC to drug MIC against Mycobacterium tuberculosis H37Rv ATCC 27294; type: functional
# Staphylococcus aureus [17] = test: Antibacterial activity against Staphylococcus aureus at 128 ug/mL by broth micro dilution method; type: functional, organism-based
# [18] = test system: Staphylococcus epidermidis; test: Antibacterial activity against Staphylococcus epidermidis at 128 ug/mL by broth micro dilution method; type: functional, organism-based
# Enterococcus faecalis [19] = test: Antibacterial activity against Enterococcus faecalis at 128 ug/mL by broth micro dilution method; type: functional, organism-based
# Enterococcus faecalis [20] = test: Antibacterial activity against vancomycin and linezolid-resistant Enterococcus faecalis at 128 ug/mL by broth micro dilution method; type: functional, organism-based; outline: as §2
# Escherichia coli [21] = test: Antibacterial activity against Escherichia coli LCB0012 by broth micro dilution method; type: functional; outline: as §1
# Moraxella catarrhalis [22] = test: Antibacterial activity against Moraxella catarrhalis at 128 ug/mL by broth micro dilution method; type: functional, organism-based
# Staphylococcus aureus [23] = test: Antibacterial activity against methicillin-resistant Staphylococcus aureus by broth micro dilution method; type: functional; outline: as §2
# Enterococcus faecium [24] = test: Antibacterial activity against vancomycin-resistant Enterococcus faecium at 128 ug/mL by broth micro dilution method; type: functional, organism-based; outline: as §2
# Enterococcus faecalis [25] = test: Antibacterial activity against vancomycin-resistant Enterococcus faecalis by broth micro dilution method; type: functional; outline: as §2
# Escherichia coli [26] = test: Antibacterial activity against Escherichia coli LCB0011 by broth micro dilution method; type: functional; outline: as §1
# [27] = test system: Staphylococcus epidermidis; test: Antibacterial activity against methicillin-resistant Staphylococcus epidermidis by broth micro dilution method; type: functional; outline: as §2
Compound,MIC90 (Staphylococcus aureus [1]) [µg/mL],MIC90 (Enterococcus faecalis [3]) [µg/mL],MIC90 (Enterococcus faecium [5]) [µg/mL],Activity (Staphylococcus aureus [6]),Activity [7],Activity (Enterococcus faecalis [8]),Activity (Enterococcus faecium [9]),Activity (Escherichia coli [10]),Activity (Escherichia coli [12]),Activity (Escherichia coli [13]),Activity (Pseudomonas aeruginosa),Activity (Klebsiella pneumoniae),Activity (Haemophilus influenzae),MIC [14] [µg/mL],Ratio [15],Ratio [16],Activity [18],Activity (Enterococcus faecalis [19]),Activity (Enterococcus faecalis [20]),Activity (Moraxella catarrhalis [22]),further results
CCOC(=O)C1=C(O)CC(c2ccccc2)N(C(=O)Cn2cnc3ccccc32)C1c1ccccc1 (stereo unspecified),32,128,64,inactive,inactive,inactive,inactive,inactive,inactive,inactive,inactive,inactive,inactive,16,1.56,200,–,–,–,–,MIC90 [2]: 128 µg/mL; MIC90 (Enterococcus faecalis [4]): 128 µg/mL; MIC90 (Moraxella catarrhalis [11]): 64 µg/mL
Cc1ccc(C2CC(=O)C(C)C(c3ccc(C)cc3)N2C(=O)Cn2cnc3ccccc32)cc1 (stereo unspecified),–,–,64,inactive,inactive,inactive,inactive,inactive,inactive,–,inactive,inactive,inactive,–,–,–,inactive,inactive,inactive,inactive,Activity (Staphylococcus aureus [17]): inactive; MIC90 (Escherichia coli [21]): 128 µg/mL
COc1ccc(C2C(C)C(=O)C(C)C(c3ccc(OC)cc3)N2C(=O)Cn2cnc3ccccc32)cc1 (stereo unspecified),16,64,16,–,inactive,inactive,inactive,inactive,inactive,–,inactive,inactive,inactive,64,0.39,50,inactive,–,inactive,–,MIC90 (Staphylococcus aureus [23]): 128 µg/mL; MIC90 (Escherichia coli [21]): 128 µg/mL; MIC90 (Moraxella catarrhalis [11]): 16 µg/mL
COc1cc(OC)cc(C2CC(=O)C(C)C(c3cc(OC)cc(OC)c3)N2C(=O)Cn2cnc3ccccc32)c1 (stereo unspecified),–,–,–,inactive,inactive,inactive,inactive,inactive,inactive,inactive,inactive,inactive,inactive,–,–,–,inactive,inactive,inactive,inactive,Activity (Staphylococcus aureus [17]): inactive; Activity (Enterococcus faecium [24]): inactive
COc1ccccc1C1C(C)C(=O)C(C)C(c2ccccc2OC)N1C(=O)Cn1cnc2ccccc21 (stereo unspecified),32,64,16,inactive,inactive,inactive,inactive,inactive,inactive,inactive,inactive,inactive,inactive,128,0.19,25,inactive,–,inactive,inactive,–
Cc1ccc(C2C(C)C(=O)C(C)C(c3ccc(C)cc3)N2C(=O)Cn2cnc3ccccc32)cc1 (stereo unspecified),64,128,32,–,inactive,–,inactive,inactive,–,–,inactive,inactive,inactive,–,–,–,inactive,–,inactive,inactive,MIC90 (Staphylococcus aureus [23]): 64 µg/mL; MIC90 (Enterococcus faecalis [25]): 128 µg/mL; MIC90 (Escherichia coli [26]): 128 µg/mL
COc1ccc(C2CC(=O)C(C)C(c3ccc(OC)cc3)N2C(=O)Cn2cnc3ccccc32)cc1 (stereo unspecified),–,–,128,inactive,inactive,inactive,inactive,inactive,inactive,–,inactive,inactive,inactive,–,–,–,inactive,inactive,inactive,inactive,Activity (Staphylococcus aureus [17]): inactive; MIC90 (Escherichia coli [21]): 128 µg/mL
CO[C@H]1/C=C/O[C@@]2(C)Oc3c(C)c(O)c4c(O)c(c(/C=N/N5CCN(C)CC5)c(O)c4c3C2=O)NC(=O)/C(C)=C\C=C\[C@H](C)[C@H](O)[C@@H](C)[C@@H](O)[C@@H](C)[C@H](OC(C)=O)[C@@H]1C [RIFAMPIN],–,–,–,–,–,–,–,–,–,–,–,–,–,32,–,–,–,–,–,–,–
NNC(=O)c1ccncc1 [ISONIAZID],–,–,–,–,–,–,–,–,–,–,–,–,–,0.25,–,–,–,–,–,–,–
CCOC(=O)C1=C(OS(=O)(=O)c2cccs2)CC(c2ccccc2)N(C(=O)CCl)C1c1ccccc1 (stereo unspecified),32,–,–,–,–,inactive,inactive,inactive,–,inactive,inactive,inactive,inactive,32,0.78,100,–,inactive,inactive,–,MIC90 (Staphylococcus aureus [23]): 64 µg/mL; MIC90 [2]: 64 µg/mL; MIC90 [27]: 128 µg/mL; Activity (Enterococcus faecium [5]): 32 µg/mL; MIC90 (Escherichia coli [26]): 128 µg/mL; MIC90 (Moraxella catarrhalis [11]): 32 µg/mL
